Laboratory results as given in ChEMBL document CHEMBL2331234, “Novel analgesic/anti-inflammatory agents: 1,5-diarylpyrrole nitrooxyalkyl ethers and related compounds as cyclooxygenase-2 inhibiting nitric oxide donors” (J Med Chem, 2013).
Activity calls are given as the source filed them. The calls are words filed in the database; no cut-off is given here.

Legend:
J774 = assay: Selectivity index, ratio of IC50 for COX1 in mouse J774 cells […]; type: cell-based
Mus musculus = assay: Antinociceptive activity in po dosed Swiss albino mouse assessed as reduction in number of acetic acid-induced writhing counted 5 mins after acetic acid challenge counted for 10 mins; type: functional; conditions: read-out: MED
Summary of the method: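 Male Swiss albino mice (23-25 g) dosed orally, then given 0.6% acetic acid (10 mL/kg) ip. Stretching movements counted for 10 min, starting 5 min after the acetic acid. Control group received CMC. At least 7 mice/group; mean ± SEM, ANOVA with Fisher's PLSD.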

Rattus norvegicus [1] = assay: Antiinflammatory activity in Sprague-Dawley/Wistar rat assessed as decrease in carrageenan-induced hyperalgesia at 40 mg/kg, po administered 4 hrs after carrageenan-challenge measured after 60 mins (reference value: 33.9 +/- 3.7 g); type: functional
Rattus norvegicus [2] = assay: Antiinflammatory activity in Sprague-Dawley/Wistar rat assessed as decrease in carrageenan-induced hyperalgesia at 40 mg/kg, po administered 4 hrs after carrageenan-challenge measured after 30 mins (reference value: 34.8 +/- 3.0 g); type: functional
Rattus norvegicus [3] = assay: Antiinflammatory activity in Sprague-Dawley/Wistar rat assessed as decrease in carrageenan-induced hyperalgesia at 20 mg/kg, po administered 4 hrs after carrageenan-challenge measured after 30 mins (reference value: 34.8 +/- 3.0 g); type: functional
Rattus norvegicus [4] = assay: Antiinflammatory activity in Sprague-Dawley/Wistar rat assessed as decrease in carrageenan-induced hyperalgesia at 20 mg/kg, po administered 4 hrs after carrageenan-challenge measured after 60 mins (reference value: 33.9 +/- 3.7 g); type: functional
Rattus norvegicus [5] = assay: Antiinflammatory activity in Sprague-Dawley/Wistar rat assessed as decrease in carrageenan-induced paw edema at 40 mg/kg, po administered 3 hrs 30 mins after carrageenan-challenge measured after 60 mins (reference value: 2.48 +/- 0.06 mL); type: functional
[6] = target: T1, Prostaglandin G/H synthase 1 (Mus musculus, UniProt P22437); assay: Inhibition of arachidonic acid-induced COX1 activity in mouse J774 cells assessed as decrease in PGE2 levels incubated for 15 mins prior to arachidonic acid-challenge measured after 30 mins by RIA; type: cell-based
T1 sequence (P22437 whole entry): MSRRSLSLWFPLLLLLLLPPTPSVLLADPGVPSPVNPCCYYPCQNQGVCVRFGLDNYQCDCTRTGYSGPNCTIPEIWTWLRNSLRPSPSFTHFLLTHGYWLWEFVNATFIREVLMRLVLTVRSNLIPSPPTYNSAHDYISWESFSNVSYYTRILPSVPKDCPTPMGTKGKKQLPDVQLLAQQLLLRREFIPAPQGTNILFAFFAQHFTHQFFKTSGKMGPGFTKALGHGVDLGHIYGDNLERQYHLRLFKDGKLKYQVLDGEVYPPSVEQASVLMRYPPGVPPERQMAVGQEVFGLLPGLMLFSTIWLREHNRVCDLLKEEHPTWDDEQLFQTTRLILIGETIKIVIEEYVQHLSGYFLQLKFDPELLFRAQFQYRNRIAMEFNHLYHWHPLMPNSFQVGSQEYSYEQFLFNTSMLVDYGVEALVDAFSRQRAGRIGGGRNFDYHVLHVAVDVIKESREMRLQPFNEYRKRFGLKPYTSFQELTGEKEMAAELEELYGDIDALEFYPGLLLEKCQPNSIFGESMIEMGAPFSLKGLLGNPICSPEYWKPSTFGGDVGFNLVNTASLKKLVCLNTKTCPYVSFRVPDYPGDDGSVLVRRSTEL
Summary of the method: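 Cells were in DMEM with 10% FBS and adhered for 2 h at 37 °C. They were pretreated with compound (10 µM; 0.1-1 µM where inhibition exceeded 50%) for 15 min, then given 15 µM arachidonic acid for 30 min at 37 °C. Supernatant PGE2 was measured by RIA. Triplicate wells were used and the mean of three experiments reported. IC50 came from a variable-slope sigmoidal fit.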

Rattus norvegicus [7] = assay: Antiinflammatory activity in Sprague-Dawley/Wistar rat assessed as decrease in carrageenan-induced paw edema at 20 mg/kg, po administered 3 hrs 30 mins after carrageenan-challenge measured after 60 mins (reference value: 2.48 +/- 0.06 mL); type: functional
Rattus norvegicus [8] = assay: Antiinflammatory activity in Sprague-Dawley/Wistar rat assessed as decrease in carrageenan-induced hyperalgesia at 20 mg/kg, po administered 4 hrs after carrageenan-challenge measured after 120 mins (reference value: 31.4 +/- 3.7 g); type: functional
Rattus norvegicus [9] = assay: Antiinflammatory activity in Sprague-Dawley/Wistar rat assessed as decrease in carrageenan-induced hyperalgesia at 40 mg/kg, po administered 4 hrs after carrageenan-challenge measured after 120 mins (reference value: 31.4 +/- 3.7 g); type: functional
Aorta [10] = assay: Vasorelaxant activity in Wistar rat endothelium-removed thoracic aortic rings assessed as reduction of KCl-induced vasoconstriction treated after KCl-challenge; type: functional, tissue-based
Summary of the method: (§1)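 Thoracic aortic rings from male Wistar rats (250-350 g), endothelium removed by rubbing; removal confirmed as <10% relaxation to ACh 10 µM in KCl 30 mM-contracted rings. Rings contracted with KCl 30 mM; at plateau, 3-fold increasing compound concentrations (1 nM-10 µM) added. Isometric tension recorded. Emax given as % of KCl tone; pIC50 as -log molar concentration halving that tone. 6-10 experiments; also run with ODQ 1 µM.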

Aorta [11] = assay: Vasorelaxant activity in Wistar rat endothelium-removed thoracic aortic rings assessed as reduction of KCl-induced vasoconstriction at 0.001 uM to 10 uM treated after KCl-challenge in presence of guanylate cyclase inhibitor 1H-[1,2,4]-oxadiazolo[4,3-a]quinoxalin-1-one; type: functional, tissue-based
Summary of the method: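 Endothelium-denuded aortic rings from male Wistar rats (250-350 g) were preincubated with ODQ 1 µM. Rings were contracted with KCl 30 mM, then given 3-fold increasing concentrations from 1 nM to 10 µM. Emax is the % relaxation of KCl tone. pIC50 was calculated when efficacy reached 50%, from 6-10 experiments.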

Aorta [12] = assay: Vasorelaxant activity in Wistar rat endothelium-removed thoracic aortic rings assessed as reduction of KCl-induced vasoconstriction at 0.001 uM to 10 uM treated after KCl-challenge relative to control; type: functional; summary of the method: as §1
[13] = target: T2, Prostaglandin G/H synthase 2 (Mus musculus, UniProt Q05769); assay: Inhibition of Escherichia coli lipopolysaccharide-induced COX2 activity in mouse J774 cells assessed as decrease in PGE2 levels after 24 hrs by RIA; type: cell-based
T2 sequence (Q05769 whole entry): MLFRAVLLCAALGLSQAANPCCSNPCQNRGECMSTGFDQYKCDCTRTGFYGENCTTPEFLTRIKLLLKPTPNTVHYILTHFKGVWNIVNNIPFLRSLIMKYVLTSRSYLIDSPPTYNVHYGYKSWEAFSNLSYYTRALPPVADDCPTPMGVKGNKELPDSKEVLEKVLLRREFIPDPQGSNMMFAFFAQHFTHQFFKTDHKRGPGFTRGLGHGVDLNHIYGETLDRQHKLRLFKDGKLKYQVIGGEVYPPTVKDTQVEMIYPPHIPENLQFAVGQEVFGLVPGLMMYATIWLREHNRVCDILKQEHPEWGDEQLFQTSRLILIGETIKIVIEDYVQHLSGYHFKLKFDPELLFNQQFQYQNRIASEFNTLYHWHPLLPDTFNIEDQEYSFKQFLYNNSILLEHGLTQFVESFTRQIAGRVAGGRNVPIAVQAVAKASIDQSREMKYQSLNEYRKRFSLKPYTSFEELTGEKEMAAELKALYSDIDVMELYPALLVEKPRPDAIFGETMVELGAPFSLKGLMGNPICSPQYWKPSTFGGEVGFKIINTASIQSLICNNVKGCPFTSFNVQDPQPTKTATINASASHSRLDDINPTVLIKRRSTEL
Summary of the method: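 Adhered cells in DMEM/10% FBS were stimulated with E. coli LPS 10 µg/mL for 24 h with compound present at 0.01-10 µM. Supernatant PGE2 was measured by RIA. IC50 came from a variable-slope sigmoidal fit.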

Structure (SMILES) | Ratio IC50 (J774) | minimal effective dose (Mus musculus) [mg/kg] | Activity (Rattus norvegicus [1]) [g] | Activity (Rattus norvegicus [2]) [g] | Activity (Rattus norvegicus [3]) [g] | Activity (Rattus norvegicus [4]) [g] | Activity (Rattus norvegicus [5]) [mL] | IC50 [6] [µM] | Activity (Rattus norvegicus [7]) [mL] | Activity (Rattus norvegicus [8]) [g] | Activity (Rattus norvegicus [9]) [g] | IC50 (Aorta [10]) [µM] | pIC50 (Aorta [10]) | Activity (Aorta [11]) | Emax (Aorta [12]) | IC50 [13] [nM] | Activity (Aorta [10])
Cc1c(CCOCCO[N+](=O)[O-])cc(-c2ccc(S(C)(=O)=O)cc2)n1-c1ccc(F)c(F)c1 | > 10.9 | 20 | 42.5 | 49.5 | 44.6 | 46.9 | 2.1 | > 10 | 2.19 | 38.8 | 35.3 | ≥ 10 | Dose-dependent effect | inactive |  |  | 
Cc1c(CCOCCCO)cc(-c2ccc(S(C)(=O)=O)cc2)n1-c1ccc(F)cc1 | > 10.6 |  |  |  |  |  |  | > 10 |  |  |  |  |  |  | inactive |  | 
Cc1c(CCOCCCO[N+](=O)[O-])cc(-c2ccc(S(C)(=O)=O)cc2)n1-c1ccc(F)cc1 | > 52.6 |  |  |  |  |  |  | > 10 |  |  |  |  |  |  | inactive |  | 
Cc1c(CCOCCO)cc(-c2ccc(S(C)(=O)=O)cc2)n1-c1ccccc1 |  | 10 |  |  | 56.6 | 49.2 |  | > 10 | 1.34 | 37.8 |  |  |  |  | inactive |  | 
Cc1c(CCOCCO)cc(-c2ccc(S(C)(=O)=O)cc2)n1-c1ccc(F)c(F)c1 | > 23.8 | 20 | 55.2 | 53.2 | 43.6 | 46.7 | 1.96 | > 10 | 2.16 | 41.4 | 49.3 |  |  |  | inactive |  | 
Cc1c(CCOCCCO[N+](=O)[O-])cc(-c2ccc(S(C)(=O)=O)cc2)n1-c1ccccc1 | > 667 | 20 |  |  | 53.7 | 51.6 |  | > 10 | 1.8 | 45.6 |  | ≥ 10 | Dose-dependent effect | inactive | 48% |  | 
Cc1c(CCOCCCO)cc(-c2ccc(S(C)(=O)=O)cc2)n1-c1cccc(F)c1 | 15.4 |  |  |  |  |  |  | 3.7 |  |  |  |  |  |  | inactive | 240 | 
Cc1c(CCOCCO)cc(-c2ccc(S(C)(=O)=O)cc2)n1-c1cccc(F)c1 | > 217 | 20 | 45.3 | 51.4 | 46.9 | 48.6 | 2.12 | > 10 | 2.46 | 37.2 | 39.5 |  |  |  | inactive |  | 
Cc1c(CCOCCCO)cc(-c2ccc(S(C)(=O)=O)cc2)n1-c1ccccc1 | > 1.11 | 20 |  |  | 52.9 | 50.3 |  | > 10 | 1.86 | 46.6 |  |  |  |  | inactive | 8990 | 
Cc1c(CCOCCCO[N+](=O)[O-])cc(-c2ccc(S(C)(=O)=O)cc2)n1-c1cccc(F)c1 | 126 |  |  |  |  |  |  | 2.9 |  |  |  |  |  |  | inactive | 23 | 
Cc1c(CCOCCO[N+](=O)[O-])cc(-c2ccc(S(C)(=O)=O)cc2)n1-c1ccccc1 | > 588 | 10 |  |  | 54.2 | 55.3 |  | > 10 | 1.45 | 48.7 |  | 6.03 |  | inactive |  |  | Dose-dependent effect
O=[N+]([O-])OCC(CO[N+](=O)[O-])O[N+](=O)[O-] [NITROGLYCERIN] |  |  |  |  |  |  |  |  |  |  |  |  |  |  | 93% |  | 
